Results collected from several papers.
CDK1: Cyclin-dependent kinase 1 (CDK1, Homo sapiens, UniProt P06493)
CDK1 with cyclin A: Cyclin-dependent kinase 1, with cyclin A (CDK1, Homo sapiens, UniProt P06493)
CDK1 with cyclin E: Cyclin-dependent kinase 1, with cyclin E (CDK1, Homo sapiens, UniProt P06493)
CDK1 with cyclin B: Cyclin-dependent kinase 1, with cyclin B (CDK1, Homo sapiens, UniProt P06493)
CDK1 with cyclin B1: Cyclin-dependent kinase 1, with cyclin B1 (CDK1, Homo sapiens, UniProt P06493)

Structure (SMILES)	target	test	conditions	endpoint	value
CSc1nc(C)c(-c2ccnc(Nc3ccc(N4CCOCC4)cc3)c2)[nH]1	CDK1	enzyme activity, inhibitor	10 µM	inhibition	62%
CC(C)(O)[C@H]1CC[C@H](Nc2ccc3ncc(-c4cccc(C(F)(F)F)c4)n3n2)CC1	CDK1 with cyclin A	enzyme activity, inhibitor	1 µM	remaining activity	95.4%
O=C(Nc1cnn(-c2csc(C(=O)NC3COC3)c2)c1)Nc1c(F)cccc1Cl	CDK1 with cyclin E	enzyme activity, inhibitor	5 µM	remaining activity	98.4%
CC(C)n1cnc2c(Nc3cccc(Cl)c3)nc(NCCO)nc21	CDK1 with cyclin A	cell-free assay	0.5 µM	remaining signal	78.5%
Cc1ccc(Nc2nccc(N(C)c3ccc4c(C)n(C)nc4c3)n2)cc1S(N)(=O)=O	CDK1 with cyclin B	enzyme activity, inhibitor	10 µM	inhibition	29%
O=Nc1c(-c2c(O)[nH]c3ccccc23)[nH]c2ccccc12	CDK1 with cyclin A	cell-free assay	0.5 µM	remaining signal	88.4%
CCCOc1ccc(OC)c(F)c1C(=O)c1ccc(C(=O)N[C@@H]2CNC[C@H]2NC(=O)c2ccc3[nH]ncc3c2)cc1	CDK1 with cyclin B	enzyme activity, inhibitor	10 µM	remaining activity	102%
Cc1sc(C(=O)NC2COC2)cc1-n1cc(NC(=O)Nc2c(F)cccc2Cl)cn1	CDK1 with cyclin B	enzyme activity, inhibitor	10 µM	remaining activity	92.7%
N#CCCc1ccc2c(c1)-c1[nH]c3ccc([N+](=O)[O-])cc3c1CC(=O)N2	CDK1 with cyclin A	cell-free assay	0.5 µM	remaining signal	24.8%
COc1cc2ncnc(Nc3ccc(Oc4ccccc4)c(C)c3C)c2cc1OC	CDK1 with cyclin B	enzyme activity, inhibitor	1 µM	inhibition	3%
CC(C)(C)c1nc2c(s1)c1nc(N)ncc1c1ccc(NS(=O)(=O)c3c(F)cccc3F)c(F)c12	CDK1 with cyclin B1	enzyme activity, inhibitor, radiometric	1 µM	remaining activity	89%
CC(C)c1ccc(NC(=O)c2cccs2)c(-c2nc3ccccc3[nH]c2=O)c1	CDK1 with cyclin B	enzyme activity, inhibitor	1 µM	activity vs control	107%
O=C1Nc2ccc(Cl)cc2C1=Cc1cc(Cl)c(O)c(Cl)c1	CDK1 with cyclin B	cell-free assay	0.5 µM	remaining signal	96.3%
O=C(Nc1cnn(-c2csc(C(=O)NC3COC3)c2)c1)Nc1ccccc1Cl	CDK1 with cyclin E	enzyme activity, inhibitor	5 µM	remaining activity	94.7%
c1ccc(CNc2nc(N3CCOc4ccccc43)nc3c2CCCC3)cc1	CDK1	target engagement in cells, inhibitor, chemoproteomics	20 mM	inhibition	-6.5%
CC/C(=N\NC(=O)NCc1cccc(O)c1)c1ccc(O)c(C)c1O	CDK1 with cyclin B1	enzyme activity, inhibitor	0.1 µM	inhibition	-14.8%
CC(C)(C)c1nc(-c2cccc(NS(=O)(=O)c3c(F)cccc3F)c2F)c(-c2ccnc(N)n2)s1	CDK1 with cyclin B1	enzyme activity, inhibitor, radiometric	1 µM	remaining activity	89%
CCCS(=O)(=O)Nc1ccc(F)c(C(=O)c2c[nH]c3ncc(-c4ccc(Cl)cc4)cc23)c1F	CDK1 with cyclin B	enzyme activity, inhibitor	1 µM	inhibition	< 10%
O=C1NC(=O)c2c1c1c3ccccc3[nH]c1n1cncc21	CDK1 with cyclin B	cell-free assay	0.5 µM	remaining signal	85.5%
CNCc1ccc(-c2cc(-c3nc(-c4ccc(S(=O)(=O)C(C)C)cc4)cnc3N)on2)cc1	CDK1 with cyclin B	enzyme activity, inhibitor	0.4 µM	inhibition	0%
O=C1NC(=O)c2cc(Nc3ccc(F)cc3)c(Nc3ccc(F)cc3)cc21	CDK1 with cyclin B	cell-free assay	0.5 µM	remaining signal	103%
CCN(CC)CCNC(=O)c1c(C)[nH]c(/C=C2\C(=O)Nc3ccc(F)cc32)c1C	CDK1 with cyclin B	enzyme activity, inhibitor	0.3 µM	inhibition	2%
